High-throughput results deposited in PubChem by several laboratories.
This is a sample that favours compounds with a hit; in the whole collection about 1.3% have one here.
LEDGF integ inh = blocks HIV-1 LEDGF/p75-dependent DNA integration; TR-FRET IN-LEDGF/p75 DNA integration, Eu/Cy5; AID 743269; inhibition, % at 3.7 µM; hit rate 0.64% among 370,000;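 active = inhibition above the screen-wide mean plus 3 SD, cut at about 13% in these data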;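 note: signal is the Cy5 over europium emission ratio at 671 and 618 nm; 0% = plate median of compound wells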
Casp6 inh = caspase-6 (human) enzyme inhibition; purified caspase-6, Z-VEID-R110 cleavage fluorescence; inhibition, % at 12.5 µM; hit rate 0.53% among 350,000; AID 686996;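 active = mean inhibition across replicates at least about 35%, with every replicate also reaching that limit, limit read from the data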;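 note: 0% = median of neutral control wells and 100% = no fluorescence left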
NSD2 HMT inh = NSD2 (human) methyltransferase inhibition. O96028. NSD2 peptide methylation, AlphaScreen, 120 min. inhibition, % at 12.5 µM. hit rate 0.54% among 310,000. AID 743445; in the data active = inhibition above about 50%
UCH37 inh = blocks the human deubiquitinase UCH37 | purified proteasome/UCH37, Ub-AMC cleavage fluorescence | inhibition, % (test concentration not listed) | hit rate 0.33% among 330,000;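 active = mean inhibition over replicate wells above about 20%, limit read from the data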;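 note: 0% = compound-free wells with enzyme and 100% = wells lacking proteasome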
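Material: human UCH37 enzyme supplied as purified proteasome complex. Measure: % inhibition of Ub-AMC cleavage fluorescence. Medium: pH 7.4 Tris-HCl (50 mM) with ovalbumin, ATP-MgCl2, DTT. Times: 30 min preincubation with enzyme, 25 min cleavage at room temperature. Detection: AMC fluorescence intensity at 355/460 nm.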
TDP2 absorb = TDP2 (human) inhibition, absorbance primary screen; recombinant TDP2, T5PNP hydrolysis, p-nitrophenol absorbance 415 nm; inhibition, % at 12.8 µM; hit rate 0.34% among 370,000;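 active = inhibition above the mean of all tested compounds plus 3 SD, set per campaign, cut at about 25% in these data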;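 note: 0% = DMSO with enzyme and 100% = buffer with substrate but no TDP2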
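Test system: Human TDP2 enzyme | Reagent: 5 mM T5PNP | Compound dosing: 12.8 µM single point, 1% DMSO | Incubation: Enzyme reaction with compound for 2 h at 37 °C | Technique: p-Nitrophenol epi absorbance | Read-out: % inhibition relative to enzyme-containing and enzyme-free wells | Benchmarks: High control without enzyme, low control DMSO plus TDP2 | Replicates: Singlicate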
IN multimer act = HIV-1 integrase multimerization activation, counter-screen; TR-FRET HIV-1 integrase multimerization, biochemical; hit rate 17% among 2,000; activation, % at 7.7 µM; shares compounds with LEDGF integ inh; in the data active = activation above about 8.9%
TR-FRET interf = optically interferes with TR-FRET readout in LEDGF counter-screen | 2,000 tested, under 10 active | shares compounds with LEDGF integ inh | TR-FRET optical interference counterscreen, HIV-1 IN multimerization | inhibition, % at 7.7 µM;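 active = inhibition above the mean over all tested compounds plus 3 SD, which no compound reached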;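 note: 0% = integrase with antibodies and DMSO and 100% = antibodies without integrase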
IN-LEDGF confirm = confirmation of HIV-1 LEDGF/p75-dependent integration inhibitors | TR-FRET LEDGF/p75-dependent HIV-1 integration, biochemical | hit rate 36% among 2,000 | inhibition, % at 3.7 µM | shares compounds with LEDGF integ inh; in the data active = inhibition above about 14%
An asterisk follows results filed as active; i = inactive; . = no result shown.

SMILES	LEDGF integ inh	Casp6 inh	NSD2 HMT inh	UCH37 inh	TDP2 absorb	IN multimer act	TR-FRET interf	IN-LEDGF confirm
COc1ccc(C=NNc2nnc(Cc3ccc(OC)c(OC)c3)c(=O)[nH]2)cc1	.	.	.	3	.	.	.	.
O=c1c2cc(O)c(O)cc2oc2cc(O)c(C3OC(CO)C(O)C(O)C3O)c(O)c12 (configuration not stated)	82*	-3	.	16	-3	70*	-351	86*
Cc1occc1C(=O)NCc1ccccc1	0	.	-2	-2	9	.	.	.
NC(c1csc(Nc2ccccn2)n1)c1ccccc1Cl (configuration not stated)	15*	2	16	.	-9	-1	7	-7
Brc1ccc(C2=Nc3cccc4cccc(c34)N2)o1	42*	1	36	5	-7	-1	4	5
O=C(Nc1ccc(F)cc1)C(c1ccccc1)N1CCN(CC(=O)N2CCOCC2)CC1 (configuration not stated)	1	-1	-1	1	-1	.	.	.
Cc1cc(-c2csc(NC(=O)c3ccc(=O)[nH]c3)n2)c(C)n1Cc1ccco1	63*	18	10	1	-3	11*	-58	43*
N#CC1=C2SCN(Cc3ccco3)CN2C(=O)CC1c1cccc2ccccc12 (configuration not stated)	55*	.	1	1	14	5	-24	3
C=CCSC(=Nn1cnc2ccccc2c1=O)N1CCCCC1	.	.	.	5	.	.	.	.
CC(C)(C)c1cc(C(=O)N/N=C/c2ccccn2)n[nH]1	0	3	-1	.	-1	.	.	.
Cc1c(Cc2ccccc2)c(=O)oc2cc(O)ccc12	2	5	-6	i	9	.	.	.
CCOc1cc(/C=C2\C(=O)N(Cc3ccco3)C(C)=C2C(=O)OC)ccc1O	14*	-3	20	5	2	1	-5	-4
CC(=NNc1ncc(Br)cn1)c1cccc([N+](=O)[O-])c1	.	.	.	6	.	.	.	.
O=C(Nc1nc(-c2ccccn2)cs1)C1CC1	-2	0	.	5	2	.	.	.
COc1ccc2nc(NC(=S)N(C)C)sc2c1	17*	.	3	8	-17	2	-12	16*
NS(=O)(=O)c1ccc(CCNC(=O)c2ccc(Cl)nc2)cc1	16*	1	0	0	-8	0	2	-8
CCON=C(C)c1c(O)cc(C(C)(C)C)n(-c2ccccc2)c1=O	.	.	.	-3	.	.	.	.
C=CCN(CC=C)C(=S)NC(=O)c1ccc(-c2ccccc2)cc1	23*	.	3	1	3	0	0	17*
CCC(CC)COC(=O)C1=C(C)NC(=O)NC1c1ccc(OC)cc1 (configuration not stated)	4	-2	-1	0	-14	.	.	.
Cc1ccnc(NS(=O)(=O)c2ccc(NC(=O)c3ccccc3F)cc2)n1	25*	1	8	1	5	1	-2	-3
CCN(CC)c1ccc(N=C2C=CC(=O)C=C2NC(C)=O)cc1	73*	4	9	1	-3	36*	-184	35*
O=C(C[n+]1ccc(C(=O)NN=Cc2ccc(O)cc2)cc1)c1ccccc1	.	.	.	11	.	.	.	.
Cn1c(N)c(C(=O)COC(=O)c2cc(-c3ccco3)nc3ccccc23)c(=O)n(C)c1=O	29*	.	.	-26	-1	22*	-78	62*
Cc1cccc(NC(=O)c2ccccc2SCc2ccc(F)cc2)n1	53*	-2	-2	-1	10	1	-4	-7
CCCCCCCCCSc1n[nH]c(N)n1	46*	.	-69	0	-2	-1	2	-4
SMILES	LEDGF integ inh	Casp6 inh	NSD2 HMT inh	UCH37 inh	TDP2 absorb	IN multimer act	TR-FRET interf	IN-LEDGF confirm
O=S(=O)(c1ccc(Cl)cc1)c1snnc1-c1ccccc1	-1	.	-2	-2	-1	.	.	.
COc1ccc(OCc2nn3c(-c4ccco4)nnc3s2)cc1	1	.	1	2	-7	.	.	.
Nc1nc2ccc(S(=O)(=O)N3CCCCC3)cc2s1	-3	-2	.	7	-1	.	.	.
COc1cc(C=NN2CCN(Cc3ccc(Cl)cc3)CC2)cc(Br)c1O	.	.	.	1	.	.	.	.
COc1cc(C(=O)NC(=S)N(CCc2ccccc2)CCc2ccccc2)cc(OC)c1OC	14*	.	0	4	-4	0	-1	6
CCCC(=NNC(=O)C1CCCC1)c1ccccc1	.	.	.	5	.	.	.	.
CN(C)C(=O)C[n+]1ccc(/C=N/O)cc1	0	-7	-4	.	-4	.	.	.
Cc1nnc(C)n1N=Cc1ccccc1	.	.	.	0	.	.	.	.
CC(=NNC(=O)c1nnn(-c2nonc2N)c1CN(C)c1ccccc1)c1ccccn1	.	.	.	6	.	.	.	.
COc1ccccc1NS(=O)(=O)c1ccc(C(=O)N2CCCCCC2)cc1	-3	3	-2	-1	6	.	.	.
CCN(c1ccccc1)S(=O)(=O)c1cc(OC)ccc1OC	52*	.	0	1	-3	-3	10	-8
CC(=O)N1CCN(c2ccc(NCc3ccco3)cc2)CC1	21*	-1	.	2	8	4	-19	-5
O=C(CCCN1C(=O)/C(=C\c2ccccc2)SC1=S)Nc1ccc(O)cc1C(=O)O	2	.	24	14	-7	.	.	.
COc1ccc(CC(=O)OC(C)CN2CCCCC2)cc1 (configuration not stated)	15*	-2	-7	4	-8	-1	4	3
COc1ccc2c3c(ccc2c1)C(=O)/C(=C/O)CC3	17*	0	-1	-45	4	5	-17	27*
Cn1c(SCC(=O)NC(=O)NCc2ccco2)nnc1-c1ccccc1	22*	.	.	1	-16	8	-39	8
O=C(CCl)Nc1ccc(S(=O)(=O)NC2=NCCCCC2)cc1	17*	2	1	2	-16	-1	3	-3
